≈ marks a conversion by molar mass, not a printed value.
Columns and labels:
[1] = system: Staphylococcus aureus; assay: Antibacterial activity against Staphylococcus aureus KCTC503 assessed as reduction in bacterial cell growth incubated for 24 hrs by ELISA; format: functional; settings: KCTC503, 24 h
In short: (§1)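 MICs determined by serial dilution in 96-well microtiter plates. The strain panel included Gram-positive S. aureus strains and multidrug-resistant clinical isolates. Gatifloxacin, moxifloxacin, norfloxacin and oxacillin served as antibacterial positive controls.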

[2] = system: Staphylococcus aureus; assay: Antibacterial activity against Quinolone-resistant Staphylococcus aureus CCARM 3505 assessed as reduction in bacterial cell growth incubated for 24 hrs by ELISA; format: functional; settings: CCARM 3505, 24 h; in short: as §1
[3] = system: Staphylococcus aureus; assay: Antibacterial activity against Staphylococcus aureus RN4220 assessed as reduction in bacterial cell growth incubated for 24 hrs by ELISA; format: functional; settings: RN4220, 24 h; in short: as §1
[4] = system: Candida albicans; assay: Antifungal activity against Candida albicans 7535 assessed as reduction in bacterial cell growth incubated for 24 hrs by ELISA; format: functional; settings: Candida albicans, 7535, 24 h
In short: (§2)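 MIC determined by serial dilution in 96-well microtiter plates. Strains used were E. coli 1924 and P. aeruginosa 2742 (Gram-negative), S. mutans 3289 (Gram-positive) and the fungus C. albicans 7535. Gatifloxacin, moxifloxacin, norfloxacin and oxacillin served as antibacterial reference agents, and fluconazole as the antifungal reference.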

[5] = system: Staphylococcus aureus; assay: Antibacterial activity against Methicillin-resistant Staphylococcus aureus CCARM 3167 assessed as reduction in bacterial cell growth incubated for 24 hrs by ELISA; format: functional; settings: CCARM 3167, 24 h; in short: as §1
[6] = system: Streptococcus mutans; assay: Antibacterial activity against Streptococcus mutans KCTC3289 assessed as reduction in bacterial cell growth incubated for 24 hrs by ELISA; format: functional; settings: KCTC3289, 24 h; in short: as §2
[7] = target: T1, Tyrosine-protein phosphatase non-receptor type 1 (Homo sapiens, UniProt P18031); assay: Inhibition of human recombinant GST-tagged PTP1B expressed in Escherichia coli BL21 (DE3) using pNPP as substrate measured for 2 mins by colorimetric analysis
T1 sequence (P18031 whole entry): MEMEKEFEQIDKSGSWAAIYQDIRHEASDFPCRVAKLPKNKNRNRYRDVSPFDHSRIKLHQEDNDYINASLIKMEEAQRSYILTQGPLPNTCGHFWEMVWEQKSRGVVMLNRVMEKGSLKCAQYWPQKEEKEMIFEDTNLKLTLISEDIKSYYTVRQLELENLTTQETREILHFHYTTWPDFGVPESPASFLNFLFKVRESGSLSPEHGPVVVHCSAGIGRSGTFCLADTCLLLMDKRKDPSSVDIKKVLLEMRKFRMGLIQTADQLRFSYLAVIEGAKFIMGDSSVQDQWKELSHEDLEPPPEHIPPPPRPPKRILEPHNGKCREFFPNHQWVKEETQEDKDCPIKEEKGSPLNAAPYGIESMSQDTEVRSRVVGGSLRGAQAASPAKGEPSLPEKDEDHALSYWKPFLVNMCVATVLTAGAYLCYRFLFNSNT

[8] = system: Pseudomonas aeruginosa; assay: Antibacterial activity against Pseudomonas aeruginosa 2742 assessed as reduction in bacterial cell growth incubated for 24 hrs by ELISA; format: functional; settings: Pseudomonas aeruginosa, 2742, 24 h; in short: as §2
[9] = system: Staphylococcus aureus; assay: Potency index, ratio of MIC of gatifloxacin to MIC of compound for antibacterial activity against Staphylococcus aureus KCTC503 assessed as reduction in bacterial cell growth incubated for 24 hrs by ELISA; format: functional
[10] = system: Staphylococcus aureus; assay: Antibacterial activity against Quinolone-resistant Staphylococcus aureus CCARM 3519 assessed as reduction in bacterial cell growth incubated for 24 hrs by ELISA; format: functional; settings: CCARM 3519, 24 h; in short: as §1
[11] = system: Staphylococcus aureus; assay: Antibacterial activity against Methicillin-resistant Staphylococcus aureus CCARM 3506 assessed as reduction in bacterial cell growth incubated for 24 hrs by ELISA; format: functional; settings: CCARM 3506, 24 h; in short: as §1
[12] = system: Escherichia coli; assay: Antibacterial activity against Escherichia coli 1924 assessed as reduction in bacterial cell growth incubated for 24 hrs by ELISA; format: functional; settings: Escherichia coli, 1924, 24 h; in short: as §2
[13] = system: Staphylococcus aureus; assay: Antibacterial activity against Staphylococcus aureus KCTC209 assessed as reduction in bacterial cell growth incubated for 24 hrs by ELISA; format: functional; settings: KCTC209, 24 h; in short: as §1
[14] = system: Escherichia coli; assay: Potency index, ratio of MIC of moxifloxacin to MIC of compound for antibacterial activity against Escherichia coli 1924 assessed as reduction in bacterial cell growth incubated for 24 hrs by ELISA; format: functional
[15] = system: Staphylococcus aureus; assay: Potency index, ratio of MIC of norfloxacin to MIC of compound for antibacterial activity against Methicillin-resistant Staphylococcus aureus CCARM 3506 assessed as reduction in bacterial cell growth incubated for 24 hrs by ELISA; format: functional
[16] = system: Staphylococcus aureus; assay: Potency index, ratio of MIC of norfloxacin to MIC of compound for antibacterial activity against Methicillin-resistant Staphylococcus aureus CCARM 3167 assessed as reduction in bacterial cell growth incubated for 24 hrs by ELISA; format: functional
[17] = system: Staphylococcus aureus; assay: Potency index, ratio of MIC of oxacillin to MIC of compound for antibacterial activity against Methicillin-resistant Staphylococcus aureus CCARM 3167 assessed as reduction in bacterial cell growth incubated for 24 hrs by ELISA; format: functional
[18] = system: Staphylococcus aureus; assay: Potency index, ratio of MIC of oxacillin to MIC of compound for antibacterial activity against Methicillin-resistant Staphylococcus aureus CCARM 3506 assessed as reduction in bacterial cell growth incubated for 24 hrs by ELISA; format: functional
[19] = system: Escherichia coli; assay: Potency index, ratio of MIC of gatifloxacin to MIC of compound for antibacterial activity against Escherichia coli 1924 assessed as reduction in bacterial cell growth incubated for 24 hrs by ELISA; format: functional
[20] = target: T2, Tyrosine-protein phosphatase non-receptor type 11 (Homo sapiens, UniProt Q06124); assay: Inhibition of human recombinant GST-tagged SHP2 (catalytic domain […] residues) expressed in Escherichia coli BL21 (DE3) using pNPP as substrate measured for 2 mins by colorimetric analysis
T2 sequence (Q06124 whole entry): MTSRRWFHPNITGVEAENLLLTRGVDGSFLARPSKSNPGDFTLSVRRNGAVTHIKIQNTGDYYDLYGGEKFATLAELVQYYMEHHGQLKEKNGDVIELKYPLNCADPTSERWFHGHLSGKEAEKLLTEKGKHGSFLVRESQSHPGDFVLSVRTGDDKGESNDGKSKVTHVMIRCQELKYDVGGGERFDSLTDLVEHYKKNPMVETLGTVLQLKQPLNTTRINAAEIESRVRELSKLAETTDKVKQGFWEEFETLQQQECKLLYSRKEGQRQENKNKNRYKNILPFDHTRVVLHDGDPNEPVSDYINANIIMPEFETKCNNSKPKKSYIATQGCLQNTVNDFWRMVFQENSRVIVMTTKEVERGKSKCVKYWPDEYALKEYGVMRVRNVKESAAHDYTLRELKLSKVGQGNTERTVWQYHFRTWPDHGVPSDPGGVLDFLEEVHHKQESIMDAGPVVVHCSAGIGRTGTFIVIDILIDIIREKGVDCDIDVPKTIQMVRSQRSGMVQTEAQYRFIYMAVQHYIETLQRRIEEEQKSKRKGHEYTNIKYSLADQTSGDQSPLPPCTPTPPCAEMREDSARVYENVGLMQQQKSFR
In short: (§3)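 pNPP hydrolysis assay. IC50 was derived by regression analysis and given as mean ± SD of three replications.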

[21] = target: T3, M-phase inducer phosphatase 2 (Homo sapiens, UniProt P30305); assay: Inhibition of human recombinant GST-tagged CDC25B expressed in Escherichia coli BL21 (DE3) using pNPP as substrate measured for 2 mins by colorimetric analysis; in short: as §3
T3 sequence (P30305 whole entry): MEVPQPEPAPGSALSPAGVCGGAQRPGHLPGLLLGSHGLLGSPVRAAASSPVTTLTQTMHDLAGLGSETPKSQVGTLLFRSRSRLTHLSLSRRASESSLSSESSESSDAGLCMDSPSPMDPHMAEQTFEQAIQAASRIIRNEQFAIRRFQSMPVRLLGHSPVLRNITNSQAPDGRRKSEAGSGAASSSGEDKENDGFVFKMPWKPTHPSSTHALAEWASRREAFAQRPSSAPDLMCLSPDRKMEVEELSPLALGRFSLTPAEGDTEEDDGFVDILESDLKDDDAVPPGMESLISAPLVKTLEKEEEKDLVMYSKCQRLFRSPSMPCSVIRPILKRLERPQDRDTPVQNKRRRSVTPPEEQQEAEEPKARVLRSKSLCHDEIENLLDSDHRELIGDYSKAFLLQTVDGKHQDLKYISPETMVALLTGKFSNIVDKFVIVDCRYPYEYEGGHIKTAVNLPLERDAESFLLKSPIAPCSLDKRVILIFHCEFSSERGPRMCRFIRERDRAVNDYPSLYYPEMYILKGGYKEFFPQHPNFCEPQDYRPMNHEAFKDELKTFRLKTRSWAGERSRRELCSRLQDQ

[22] = target: T4, Tyrosine-protein phosphatase non-receptor type 2 (Homo sapiens, UniProt P17706); assay: Inhibition of human recombinant GST-tagged TCPTP (catalytic domain […] residues) expressed in Escherichia coli BL21 (DE3) using pNPP as substrate measured for 2 mins by colorimetric analysis
T4 sequence (P17706 whole entry): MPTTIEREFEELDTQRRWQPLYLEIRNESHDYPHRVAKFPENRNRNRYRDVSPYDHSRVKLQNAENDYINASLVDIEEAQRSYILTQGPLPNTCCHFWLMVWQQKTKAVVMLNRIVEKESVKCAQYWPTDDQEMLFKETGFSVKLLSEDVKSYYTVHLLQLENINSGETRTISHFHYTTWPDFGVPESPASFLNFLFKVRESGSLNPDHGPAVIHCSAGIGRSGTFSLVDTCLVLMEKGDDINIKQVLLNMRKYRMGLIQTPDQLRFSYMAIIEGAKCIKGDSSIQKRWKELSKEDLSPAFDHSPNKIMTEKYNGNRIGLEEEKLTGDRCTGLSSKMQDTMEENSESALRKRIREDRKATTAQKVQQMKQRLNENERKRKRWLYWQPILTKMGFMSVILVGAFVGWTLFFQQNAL

[23] = target: Tyrosine-protein phosphatase non-receptor type 6 (Homo sapiens, UniProt P29350); assay: Inhibition of human recombinant GST-tagged SHP1 (catalytic domain 244 to 570 residues) expressed in Escherichia coli BL21 (DE3) using pNPP as substrate measured for 2 mins by colorimetric analysis; in short: as §3
Sequence of Tyrosine-protein phosphatase non-receptor type 6 (P29350 whole entry, the tested form may be a part): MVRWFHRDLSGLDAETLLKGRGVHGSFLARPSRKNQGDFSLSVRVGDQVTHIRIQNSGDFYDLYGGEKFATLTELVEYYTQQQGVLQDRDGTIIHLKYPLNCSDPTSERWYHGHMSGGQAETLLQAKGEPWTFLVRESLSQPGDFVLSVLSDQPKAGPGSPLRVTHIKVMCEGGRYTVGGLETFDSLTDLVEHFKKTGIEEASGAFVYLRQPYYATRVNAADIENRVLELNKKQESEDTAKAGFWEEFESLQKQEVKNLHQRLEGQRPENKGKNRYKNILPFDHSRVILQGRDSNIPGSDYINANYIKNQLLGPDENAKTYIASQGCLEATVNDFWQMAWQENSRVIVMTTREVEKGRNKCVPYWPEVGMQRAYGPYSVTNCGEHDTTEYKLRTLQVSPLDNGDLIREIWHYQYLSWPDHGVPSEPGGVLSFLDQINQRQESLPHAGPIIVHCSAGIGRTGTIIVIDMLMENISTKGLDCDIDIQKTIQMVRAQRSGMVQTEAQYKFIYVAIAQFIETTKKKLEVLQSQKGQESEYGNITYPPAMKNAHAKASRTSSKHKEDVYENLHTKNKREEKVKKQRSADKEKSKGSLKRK

SMILES | MIC [1] | MIC [2] | MIC [3] | MIC [4] | MIC [5] | MIC [6] | IC50 [7] | MIC [8] | Ratio [9] | MIC [10] | MIC [11] | MIC [12] | MIC [13] | Ratio [15] | Ratio [16] | Ratio [17] | Ratio [18] | further results
O=C(O)C(Cc1c[nH]c2ccccc12)N1C(=O)/C(=C/c2cccc(OCc3ccc(Cl)cc3)c2)SC1=S (stereo not drawn) | 2 µg/mL (≈ 3.64 µM) | 2 µg/mL (≈ 3.64 µM) | 2 µg/mL (≈ 3.64 µM) | > 64 µg/mL | 2 µg/mL (≈ 3.64 µM) | 2 µg/mL (≈ 3.64 µM) | 5760 nM | > 64 µg/mL | 2 | 4 µg/mL (≈ 7.29 µM) | 4 µg/mL (≈ 7.29 µM) | 2 µg/mL (≈ 3.64 µM) | 2 µg/mL (≈ 3.64 µM) | – | – | – | – | –
O=C(O)C(Cc1c[nH]c2ccccc12)N1C(=O)/C(=C/c2ccc(OCc3ccc(Br)cc3)cc2)SC1=S (stereo not drawn) | 2 µg/mL (≈ 3.37 µM) | 2 µg/mL (≈ 3.37 µM) | 1 µg/mL (≈ 1.68 µM) | > 64 µg/mL | 2 µg/mL (≈ 3.37 µM) | 1 µg/mL (≈ 1.68 µM) | 2600 nM | > 64 µg/mL | 2 | 2 µg/mL (≈ 3.37 µM) | 2 µg/mL (≈ 3.37 µM) | 1 µg/mL (≈ 1.68 µM) | 4 µg/mL (≈ 6.74 µM) | 4 | 4 | 64 | 64 | Ratio [14]: 2; Ratio [19]: 2
O=C(O)C(Cc1c[nH]c2ccccc12)N1C(=O)/C(=C/c2ccc3cc(OCc4ccc(Cl)cc4)ccc3c2)SC1=S (stereo not drawn) | – | 2 µg/mL (≈ 3.34 µM) | 2 µg/mL (≈ 3.34 µM) | > 64 µg/mL | 2 µg/mL (≈ 3.34 µM) | 2 µg/mL (≈ 3.34 µM) | 720 nM | > 64 µg/mL | – | 4 µg/mL (≈ 6.68 µM) | 2 µg/mL (≈ 3.34 µM) | 2 µg/mL (≈ 3.34 µM) | – | 4 | 4 | 64 | 64 | –
O=C(O)C(Cc1c[nH]c2ccccc12)N1C(=O)/C(=C/c2ccc3cc(OCc4ccc(F)cc4)ccc3c2)SC1=S (stereo not drawn) | 2 µg/mL (≈ 3.43 µM) | 2 µg/mL (≈ 3.43 µM) | 1 µg/mL (≈ 1.72 µM) | > 64 µg/mL | 2 µg/mL (≈ 3.43 µM) | 2 µg/mL (≈ 3.43 µM) | 450 nM | > 64 µg/mL | – | 2 µg/mL (≈ 3.43 µM) | 2 µg/mL (≈ 3.43 µM) | 2 µg/mL (≈ 3.43 µM) | 4 µg/mL (≈ 6.86 µM) | – | – | – | – | IC50 [20]: 4260 nM; IC50 [21]: 380 nM; IC50 [22]: 1120 nM; IC50 [23]: 1520 nM
COc1cc(/C=C2\SC(=S)N(C(Cc3c[nH]c4ccccc34)C(=O)O)C2=O)ccc1OCc1ccc(Cl)cc1Cl (stereo not drawn) | 2 µg/mL (≈ 3.26 µM) | 2 µg/mL (≈ 3.26 µM) | 2 µg/mL (≈ 3.26 µM) | > 64 µg/mL | 2 µg/mL (≈ 3.26 µM) | 2 µg/mL (≈ 3.26 µM) | 700 nM | > 64 µg/mL | – | 2 µg/mL (≈ 3.26 µM) | 2 µg/mL (≈ 3.26 µM) | 2 µg/mL (≈ 3.26 µM) | 2 µg/mL (≈ 3.26 µM) | 4 | 4 | 64 | 64 | –

— ChEMBL document CHEMBL4346701, “Synthesis and biological evaluation of tryptophan-derived rhodanine derivatives as PTP1B inhibitors and anti-bacterial agents” (Eur J Med Chem, 2019)
